Measured values pooled from the literature.
Protocols differ between the studies behind these lines.
Target: Casein kinase I isoform epsilon (CSNK1E, Homo sapiens, UniProt P49674)

| Structure (SMILES) | assay | setting | quantity | result |
| --- | --- | --- | --- | --- |
| C=CC(=O)N1CCC[C@@H](n2nc(-c3ccc(Oc4ccccc4)cc3)c3c(N)ncnc32)C1 | enzyme activity, inhibitor | 1 µM | inhibition | 65% |
| CC(=O)ON=C1C=CC(=C(C#N)c2ccccc2)C=C1 | enzyme activity, inhibitor, ADP detection | 20 µM | activity vs control | 60% |
| Cc1ccc(NC(=O)c2ccnc(C(F)(F)F)c2)cc1-c1cc(OCCO)nc(N2CCOCC2)c1 | binding, competition with immobilised ligand | 1 µM | remaining binding | 100% |
| CO[C@@H]1[C@H](N(C)C(=O)c2ccccc2)C[C@H]2O[C@]1(C)n1c3ccccc3c3c4c(c5c6ccccc6n2c5c31)C(=O)NC4 | enzyme activity, inhibitor | 1 µM | inhibition | 0% |
| CCCCC(=O)Nc1ccc(-c2ccc3ncn(CCC)c(=O)c3c2)cn1 | binding, competition with immobilised ligand | 0.5 µM | remaining binding | 82% |
| C#Cc1cc(-c2cc(Nc3nc(N[C@@H](C)c4ccc(F)cn4)ncc3Cl)n[nH]2)ccc1C=O | enzyme activity, inhibitor | 0.2 µM | inhibition | 4.66% |
| C1=C/COCc2cc(ccc2OCCN2CCCC2)Nc2nccc(n2)-c2cccc(c2)COC/1 | binding | 0.1 µM | remaining binding | 99% |
| CN1CCN(C(=O)c2ccc(NC(=O)Nc3ccc(N(C)c4ccnc(Nc5ccc(CS(C)(=O)=O)cc5)n4)cc3)cc2)CC1 | binding, competition with immobilised ligand | 1 µM | remaining binding | 75% |
